Data on 25 compounds can be found in ChEMBL document CHEMBL2413075, “Structure activity relationship study of benzo[d]thiazol-2(3H)one based σ receptor ligands” (Bioorg Med Chem Lett, 2013).

Structures are written as SMILES.

What is called Ki is a dissociation constant, usually derived from enzyme kinetics or from competition with a known ligand.

The target in experiment [1] is Sigma non-opioid intracellular receptor 1 (Rattus norvegicus, UniProt Q9R0C9). Briefly: Displacement of [3H](+)-pentazocine from sigma 1 receptor in rat liver membranes. In kind it is cell membranes, Membrane. Summed up:
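Rat liver membranes in a 96-well high-throughput format. Sigma-1 sites labeled with 5 nM [3H](+)-pentazocine. Nonspecific binding defined with 10 μM haloperidol. Ki values derived from displacement.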

The nature of experiment [2]: Displacement of [3H]DTG from sigma 2 receptor in rat liver membranes. In kind it is cell membranes, Membrane. Summed up: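 Rat liver membranes in a 96-well high-throughput format. Sigma-2 sites labeled with 5 nM [3H]DTG, with 300 nM (+)-pentazocine present to mask sigma-1. Nonspecific binding defined with 10 μM haloperidol. Ki values derived from displacement.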
In general terms: In a radioligand displacement assay an active substance lowers the binding of a labelled ligand.

For experiment [3], the species on record is Rattus norvegicus. As to the kind of experiment: Selectivity ratio of Ki for sigma 2 receptor in rat liver membranes to Ki for sigma 1 receptor in rat liver membranes. It counts as cell membranes. The note with it: Membrane.
The species named for experiment [4] is Cavia porcellus. Briefly: Selectivity ratio of Ki for sigma 2 receptor in guinea pig brain membranes to Ki for sigma 1 receptor in guinea pig brain membranes. In kind it is cell membranes.
Experiment [5] can be described thus: Binding affinity to sigma 2 receptor in guinea pig brain membranes. It counts as cell membranes, Cavia porcellus, Membrane.

Sigma non-opioid intracellular receptor 1, sequence (Q9R0C9 whole entry): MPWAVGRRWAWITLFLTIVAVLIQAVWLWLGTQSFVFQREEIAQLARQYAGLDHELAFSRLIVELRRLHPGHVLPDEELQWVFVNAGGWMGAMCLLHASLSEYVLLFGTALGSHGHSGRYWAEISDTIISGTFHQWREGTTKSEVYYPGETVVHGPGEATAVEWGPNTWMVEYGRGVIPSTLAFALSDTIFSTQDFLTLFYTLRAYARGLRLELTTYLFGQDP

`CCCC(=O)c1ccc2c(c1)sc(=O)n2CCCCN1CCCCCC1`: the Ki in experiment [1] worked out at 4.8 nM; in experiment [2] it was 21.6 nM. For the same compound, the Ratio Ki in experiment [3] was found to be 4.5.
In the same order, the values of `CCC(=O)c1ccc2c(c1)sc(=O)n2CCN1CCCCCC1` are 4.5 nM, 2180 nM and 484.
Consider `CCCc1ccc2c(c1)sc(=O)n2CCCCCCN1CCCCCC1`, for which the Ki turned out to be 6.3 nM in experiment [1] and 2.3 nM in experiment [2]. Moreover, the Ratio Ki in experiment [3] was determined as 0.4.
The like results for `CCC(=O)c1ccc2c(c1)sc(=O)n2CCCCCCN1CCCCCC1` were, in that order, 10.4 nM, 1.1 nM and 0.1.
`O=c1sc2ccccc2n1CCCCCCN1CCCCCC1`: the inhibition constant Ki turned out to be 7.5 nM in experiment [1] and 2.4 nM in experiment [2]. Also, in experiment [3], the Ratio Ki was 0.3.
The like results for `O=c1sc2ccccc2n1CCCCN1CCCCCC1` were, in that order, 3.2 nM, 101 nM and 31.
On to `O=c1sc2ccccc2n1CCCCCN1CCCCCC1`, for which the values for the Ki in experiment [1] and in experiment [2] were 7 nM and 2.5 nM, respectively. Further, the Ratio Ki in experiment [3] was 0.4.
As to `CCCc1ccc2c(c1)sc(=O)n2CCN1CCCCCC1`, the results for the Ratio Ki in experiment [4] and in experiment [3] were > 1000 and 169, respectively. The figures for the Ki in experiment [5], in experiment [1] and in experiment [2] were > 1000 nM, 1.6 nM and 270 nM, respectively.
Consider `O=c1sc2ccccc2n1CCN1CCCCCCC1`, for which the Ki is 9.7 nM in experiment [1] and 716 nM in experiment [2]. In addition, the Ratio Ki in experiment [3] was determined as 74.
Take `CCCC(=O)c1ccc2c(c1)sc(=O)n2CCCCCN1CCCCCC1`: the Ki was 16.3 nM in experiment [1] and 5.7 nM in experiment [2]. Moreover, the Ratio Ki in experiment [3] worked out at 0.4.
`CCCCc1ccc2c(c1)sc(=O)n2CCCCCCN1CCCCCC1`: the figures for the Ki in experiment [1] and in experiment [2] were 12 nM and 4.1 nM, respectively. For the same compound, the Ratio Ki in experiment [3] is 0.3.
As to `CCC(=O)c1ccc2c(c1)sc(=O)n2CCCN1CCCCCC1`, the Ki in experiment [1] is 3.7 nM; in experiment [2], 305 nM. For the same compound, the Ratio Ki in experiment [3] amounted to 83.
On to `CCCc1ccc2c(c1)sc(=O)n2CCCN1CCCCCC1`, for which the inhibition constant Ki in experiment [1] turned out to be 1.4 nM; in experiment [2], 17.2 nM. Moreover, the Ratio Ki in experiment [3] amounted to 13.
For the compound `CCCc1ccc2c(c1)sc(=O)n2CCCCCN1CCCCCC1`, the Ki worked out at 4.6 nM in experiment [1] and 1.6 nM in experiment [2]. The Ratio Ki in experiment [3] came to 0.3.
The like results for `CCCc1ccc2c(c1)sc(=O)n2CCCCN1CCCCCC1` were, in that order, 6.1 nM, 4.3 nM and 0.7.
The like results for `CCCCc1ccc2c(c1)sc(=O)n2CCCCN1CCCCCC1` were, in that order, 1.9 nM, 4.4 nM and 2.4.
In the same order, the values of `CCCC(=O)c1ccc2c(c1)sc(=O)n2CCCCCCN1CCCCCC1` are 10.8 nM, 2.3 nM and 0.2.
Take `CCC(=O)c1ccc2c(c1)sc(=O)n2CCN1CCCC1`: the results for the Ki in experiment [1] and in experiment [2] were 116 nM and 4790 nM, respectively. For the same compound, the Ratio Ki in experiment [3] came to 41.
As for `CCC(=O)c1ccc2c(c1)sc(=O)n2CCCCCN1CCCCCC1`, the Ki in experiment [1] came to 12.2 nM; in experiment [2], 8.3 nM. In addition, the Ratio Ki in experiment [3] came to 0.7.
In the case of `O=c1sc2ccccc2n1CCCN1CCCCCC1`, the Ki was found to be 4.1 nM in experiment [1] and 177 nM in experiment [2]. Besides, the Ratio Ki in experiment [3] turned out to be 43.
Turning to `CCCCc1ccc2c(c1)sc(=O)n2CCCN1CCCCCC1`, the Ki in experiment [1] was 2.2 nM; in experiment [2], 15.3 nM. For the same compound, the Ratio Ki in experiment [3] was found to be 7.
With `O=c1sc2ccccc2n1CCN1CCCC1`, the Ki was 578 nM in experiment [1] and 8260 nM in experiment [2]. In addition, the Ratio Ki in experiment [3] stood at 14.
The like results for `CCC(=O)c1ccc2c(c1)sc(=O)n2CCCCN1CCCCCC1` were, in that order, 10.3 nM, 30.3 nM and 3.
Take `O=c1sc2cc(CCCF)ccc2n1CCN1CCCCCC1`: in experiment [3], the Ratio Ki was 486.
In the case of `CCCC(=O)c1ccc2c(c1)sc(=O)n2CCCN1CCCCCC1`, the values for the Ki in experiment [1] and in experiment [2] were 2.6 nM and 104 nM, respectively. The Ratio Ki in experiment [3] stood at 39.
